RGS4 inh: inhibitors of human RGS4 | B-score at 10 µM | 0.45% of 310,000 active | HEK293 M3R/RGS4 inducible, Fluo-4 calcium flux; stronger effect = higher value; triggered by carbachol at its EC20;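 active = B-score, a plate-corrected calcium signal, over three deviations above library mean, with baseline fluorescence within five deviations of library mean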;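 also: RGS4 expression induced by doxycycline in cells with stable M3 receptor; B-score is computed from the integrated fluorescence ratio over baseline after carbachol; higher B-score means a larger calcium signal and so more RGS4 inhibition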
MrgX1 antagonist: human MrgX1 receptor antagonism, primary screen; MRGX1-HEK293 calcium flux, Fluo-4, BAM8-22 antagonism; stronger effect = lower value; 1.3% of 310,000 active; B-score at 10 µM; Q96LB2;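 active = calcium-response B-score plate-corrected more than 3 library SD below zero, starting fluorescence within 5 deviations, no agonist response on first addition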;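 also: peak minus trough fluorescence over baseline after final BAM8-22 challenge near maximal dose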
Target sequence (Q96LB2 whole entry, looked up): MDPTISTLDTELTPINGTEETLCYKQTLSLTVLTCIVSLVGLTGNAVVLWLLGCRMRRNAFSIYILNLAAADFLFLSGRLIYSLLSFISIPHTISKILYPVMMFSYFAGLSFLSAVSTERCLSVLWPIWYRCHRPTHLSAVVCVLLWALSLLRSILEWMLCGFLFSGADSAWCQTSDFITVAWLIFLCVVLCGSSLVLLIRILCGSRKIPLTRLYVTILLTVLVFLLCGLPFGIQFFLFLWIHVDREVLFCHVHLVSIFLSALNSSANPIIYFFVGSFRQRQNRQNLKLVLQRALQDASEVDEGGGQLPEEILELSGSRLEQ
RGS4 pot: RGS4 potentiation or activation; HEK293 M3R/inducible RGS4, carbachol calcium flux Fluo4; stronger effect = lower value; B-score at 10 µM; 0.92% of 310,000 active; AID 463111;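 active = B-score of the integrated calcium signal more than 4 SD below the library mean, with starting fluorescence not abnormally high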;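 also: negative B-score means reduced calcium response which marks RGS4 activation or potentiation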
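Material: Inducible-RGS4 HEK293 cells carrying M3 receptor; also added: carbachol at ECmax as muscarinic agonist stimulus; incubation: compound preincubation 20 min at room temperature before agonist; signal: Fluo4-AM (2 µM) calcium-flux fluorescence, kinetic read; measure: integrated calcium ratio converted to B score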
PHOSPHO1 block: blocks human PHOSPHO1 phosphatase activity | Q8TCT1 | recombinant PHOSPHO1, absorbance phosphatase assay | inhibition, % at 13.3 µM | 1.1% of 290,000 active | AID 1565; in the data active = inhibition above about 60%
MrgX1 allo act: human MrgX1 positive allosteric modulation, primary screen; 0.63% of 310,000 active; AID 588675; MrgX1-HEK293, Fluo-4 calcium flux, FDSS; stronger effect = higher value; Q96LB2; B-score at 10 µM;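 active = plate-corrected calcium response at least 3 library SD above typical, normal starting fluorescence, not activating the receptor alone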;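 also: compound read alongside a low EC10 to EC30 dose of BAM8-22 agonist; peak minus trough fluorescence over baseline measured at the second addition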
MrgX1 ag: human MrgX1 receptor agonism, primary screen; Q96LB2; MrgX1-HEK293 cells, Fluo-4 calcium fluorescence, agonist mode; stronger effect = higher value; B-score at 10 µM; 0.44% of 310,000 active;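 active = calcium response B-score plate-corrected fluorescence ratio at least 3 library SD, with starting fluorescence B-score inside 5 SD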
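Test system: HEK293 cells stably expressing human MrgX1 receptor; amount: 15,000 cells per well; doses: compound delivered in addition one of three; times: overnight plating before 1 h dye loading; detection: Fluo-4 NW calcium-flux fluorescence, kinetic read; read-out basis: B-scored fluorescence response ratio; controls: positive and negative controls per plate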
The depositor's hits bear a star; i = inactive; x = no result given. A selection: hits, their analogues and other compounds. The true share with any hit is near 4.5%.

SMILES	RGS4 inh	MrgX1 antagonist	RGS4 pot	PHOSPHO1 block	MrgX1 allo act	MrgX1 ag
OC(c1ccccn1)C1CCN(Cc2nc(C(c3ccccc3)c3ccccc3)no2)CC1 (stereo not drawn)	i	i	i	47.1	i	i
Cc1ccc(NC(=S)NNC(=O)c2cn(C)nc2C)cc1	i	i	i	88.9*	i	i
CCn1c(-c2ccccc2)csc1=Nc1ccc(O)cc1	i	i	i	-72.9	i	i
c1cc(N2CCCC2)ccc1C(c1nnnn1C1CCCCC1)N1CCOCC1 (stereo not drawn)	i	i	i	92.2*	i	i
CC[n+]1c(C)sc2cc(C)ccc21	i	i	i	-3.0	i	i
OC(COc1ccccc1Cl)CN1CCN(CC(O)COc2ccccc2Cl)CC1 (stereo not drawn)	i	i	-7.71*	6.7	i	i
COc1ccc(C(=O)N/C(=C\c2cccc([N+](=O)[O-])c2)C(=O)Nc2cccc(C(=O)O)c2)cc1	i	-6.86*	i	35.3	i	i
Cc1cccc(C(=O)Oc2csc(=S)n2C(=O)c2cccc(C)c2)c1	i	i	i	10.4	i	i
CC(=O)Oc1cccc(N2C(=O)c3cccc4c([N+](=O)[O-])ccc(c34)C2=O)c1	i	-8.37*	i	x	i	i
O=C(CN1CCN(c2ccccc2)CC1)N1N=CCC1c1ccccc1 (stereo not drawn)	i	i	i	19.4	i	i
CC1CCCN(CCCOc2ccccc2-c2ccccc2)C1 (stereo not drawn)	i	x	i	8.3	x	x
Cc1ccc(C(=O)COC(=O)c2cc(=O)[nH]c3ccccc23)cc1C	i	i	i	5.8	i	i
Cc1cccc2cc(C(c3nnnn3C3CCCC3)N3CCOCC3)c(=O)[nH]c12 (stereo not drawn)	i	i	i	85.6*	i	i
Cc1csc(=O)n1CCC(=O)OCC(=O)NNC(=O)c1ccccc1	i	i	i	x	i	i
O=C(NC(NC1CCS(=O)(=O)C1)C(Cl)(Cl)Cl)c1ccc(Br)cc1 (stereo not drawn)	i	i	i	44.8	i	i
CCOC(=O)c1ccc2ncc(C(=O)OCC)c(Nc3ccc(N4CCOCC4)cc3)c2c1	i	i	-7.45*	-2.5	i	i
O=c1[nH]c(/C=C/c2ccc(Br)cc2)nc2ccccc12	i	i	i	23.3	i	i
COc1ccc(CN(C)C(C)C(=O)Nc2ccc(S(=O)(=O)N3CCCC3)cc2)c(OC)c1OC (stereo not drawn)	i	i	i	8.8	i	i
O=c1c2ccccc2nc(/C=C/c2c[nH]c3ccccc23)n1CCO	i	i	-7.43*	48.8	i	i
CCc1c(C)nc(SCc2ccccn2)[nH]c1=O	i	i	i	30.3	i	i
O=S(=O)(NCc1cn2ccsc2n1)c1cccs1	i	i	i	30.3	i	i
CCN=C1SC(C(=O)Nc2cccc(C)c2)CC(=O)N1CC (stereo not drawn)	i	i	-7.41*	10.0	i	i
COc1cccc(CN(C(=O)/C=C/c2ccc(Cl)cc2)C2CCS(=O)(=O)C2)c1 (stereo not drawn)	i	i	i	-22.7	i	i
CCCCCCc1cc2cc(C(=O)NCc3ccccc3)c(=N)oc2cc1O	i	i	i	-9.5	6.97*	i
Cn1c2ccccc2c2cc(/C=N/NC(=O)c3cc(O)ccc3O)ccc21	i	i	-9.04*	-0.3	i	i
Cc1ccc(C)c(S(=O)(=O)/N=C2\C=C(NS(=O)(=O)c3ccccc3)C(=O)c3ccccc32)c1	i	i	i	27.9	i	i
CCOC(=O)c1[nH]c2cc(OC)c(OC)cc2c1NC(=O)C(C)N1CCN(Cc2ccccc2)CC1 (stereo not drawn)	i	i	-8.65*	14.6	i	i
O=C(NCc1ccc2c(c1)OCO2)c1ccc(S(=O)(=O)N2CCCCC2)cc1	i	i	i	-5.9	i	i
